Assay results: ChEMBL document CHEMBL1145383, “Synthesis of stable and potent delta/mu opioid peptides: analogues of H-Tyr-c[D-Cys-Gly-Phe-D-Cys]-OH by ring-closing metathesis” (J Med Chem, 2007)

How the values were obtained:
[1] = target: T1, Delta-type opioid receptor (Homo sapiens, UniProt P41143); assay: Agonist activity at human delta opioid receptor by [35S]GTP-gamma-S binding assay relative to control; format: functional
Mu-type opioid receptor [2] = target: T2, Mu-type opioid receptor (Homo sapiens, UniProt P35372); assay: Agonist activity at human mu opioid receptor by [35S]GTP-gamma-S binding assay relative to control; format: functional
Mu-type opioid receptor [3] = target: T2, Mu-type opioid receptor; assay: Agonist activity at human mu opioid receptor by [35S]GTP-gamma-S binding assay; format: functional
[4] = target: Delta-type opioid receptor (Mus musculus, UniProt P32300); assay: Agonist activity at delta opioid receptor in mouse vas deferens assessed as inhibition of electrically-evoked muscle contraction; format: functional, tissue-based
How it was run: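 Mouse vas deferens from male ICR mice (25–30 g), bathed in oxygenated (95% O2/5% CO2) magnesium-free Krebs bicarbonate at 37 °C. Tension 0.5 g, stimulated transmurally at 0.1 Hz with 2.0 ms pulses at supramaximal voltage. Agonist contact 3 min, then rinse and 8 min recovery. IC50 from Hill fit of mean data, n ≥ 4 tissues.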

[5] = target: Kappa-type opioid receptor (Cavia porcellus, UniProt P41144); assay: Displacement of [3H]U-69593 from kappa opioid receptor in guinea pig brain membrane; format: cell membranes
[6] = target: T1, Delta-type opioid receptor; assay: Agonist activity at human delta opioid receptor by [35S]GTP-gamma-S binding assay; format: functional
How it was run: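 Cells expressing hDOR were incubated with increasing test concentrations plus 0.1 nM [35S]GTPγS, in duplicate, for 90 min at 30 °C. Reaction stopped by vacuum filtration through GF/B filters pretreated with assay buffer. Filters washed four times with ice-cold 15 mM Tris/120 mM NaCl, pH 7.4, and bound label counted by liquid scintillation after overnight extraction.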

Mu-type opioid receptor [7] = target: Mu-type opioid receptor (Cavia porcellus, UniProt P97266); assay: Agonist activity at mu opioid receptor in isolated guinea pig ileum assessed as inhibition of electrically-evoked myenteric muscle contraction; format: functional, tissue-based
How it was run: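 Longitudinal muscle-myenteric plexus from male Hartley guinea pigs (150–400 g), in oxygenated (95% O2/5% CO2) Krebs bicarbonate at 37 °C. Tension 1 g, transmural stimulation at 0.1 Hz with 0.4 ms pulses at supramaximal voltage. Agonist left 3 min, then washout and 8 min re-equilibration. IC50 by nonlinear least-squares Hill fit of mean data from at least four tissues.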

Sequence of Mu-type opioid receptor (Cavia porcellus, UniProt P97266) (P97266 whole entry): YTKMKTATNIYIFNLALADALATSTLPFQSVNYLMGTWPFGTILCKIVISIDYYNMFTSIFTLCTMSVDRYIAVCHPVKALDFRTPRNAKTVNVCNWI
Sequence of Kappa-type opioid receptor (P41144 whole entry): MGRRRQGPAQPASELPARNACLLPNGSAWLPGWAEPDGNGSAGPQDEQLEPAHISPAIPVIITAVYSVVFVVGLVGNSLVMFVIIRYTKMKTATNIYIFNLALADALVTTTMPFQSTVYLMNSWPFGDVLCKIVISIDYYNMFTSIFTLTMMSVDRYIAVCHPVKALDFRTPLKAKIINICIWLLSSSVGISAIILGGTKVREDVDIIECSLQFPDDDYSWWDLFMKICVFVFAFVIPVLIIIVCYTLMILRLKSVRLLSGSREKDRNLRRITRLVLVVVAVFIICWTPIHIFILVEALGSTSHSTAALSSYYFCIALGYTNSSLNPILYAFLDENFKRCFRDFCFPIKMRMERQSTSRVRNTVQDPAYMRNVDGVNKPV
Sequence of Delta-type opioid receptor (Mus musculus, UniProt P32300) (P32300 whole entry): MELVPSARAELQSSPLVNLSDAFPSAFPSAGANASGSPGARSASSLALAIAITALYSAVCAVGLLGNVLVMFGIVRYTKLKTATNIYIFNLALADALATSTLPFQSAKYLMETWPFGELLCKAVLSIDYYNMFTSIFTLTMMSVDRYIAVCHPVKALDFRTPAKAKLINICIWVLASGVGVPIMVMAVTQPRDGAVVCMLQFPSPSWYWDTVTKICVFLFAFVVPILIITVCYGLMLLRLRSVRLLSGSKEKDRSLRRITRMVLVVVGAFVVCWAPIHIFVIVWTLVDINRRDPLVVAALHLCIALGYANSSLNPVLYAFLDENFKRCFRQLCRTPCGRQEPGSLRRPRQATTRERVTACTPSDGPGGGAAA
T1 sequence (P41143 whole entry): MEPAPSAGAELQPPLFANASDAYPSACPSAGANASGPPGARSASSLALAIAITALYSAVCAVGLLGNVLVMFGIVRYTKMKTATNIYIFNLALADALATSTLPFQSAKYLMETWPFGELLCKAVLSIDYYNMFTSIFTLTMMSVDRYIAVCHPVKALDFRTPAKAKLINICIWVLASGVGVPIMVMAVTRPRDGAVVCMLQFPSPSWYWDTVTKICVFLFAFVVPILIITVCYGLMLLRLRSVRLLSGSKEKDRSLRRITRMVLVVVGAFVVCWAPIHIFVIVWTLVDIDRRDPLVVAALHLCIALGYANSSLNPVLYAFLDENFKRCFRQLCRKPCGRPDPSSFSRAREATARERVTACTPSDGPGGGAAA
T2 sequence (P35372 whole entry): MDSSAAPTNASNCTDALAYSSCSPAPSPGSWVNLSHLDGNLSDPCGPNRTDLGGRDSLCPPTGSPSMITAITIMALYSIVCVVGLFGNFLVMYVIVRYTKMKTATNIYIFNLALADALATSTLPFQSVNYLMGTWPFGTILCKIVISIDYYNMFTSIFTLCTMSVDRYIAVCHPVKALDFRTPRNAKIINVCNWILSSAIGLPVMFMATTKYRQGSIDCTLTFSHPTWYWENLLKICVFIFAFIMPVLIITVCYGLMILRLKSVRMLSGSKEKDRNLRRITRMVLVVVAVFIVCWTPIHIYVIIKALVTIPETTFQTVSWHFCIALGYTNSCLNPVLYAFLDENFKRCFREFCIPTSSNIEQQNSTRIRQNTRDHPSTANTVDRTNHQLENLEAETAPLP

For `N[C@@H](Cc1ccc(O)cc1)C(=O)N[C@@H]1C/C=C\C[C@H](C(=O)O)NC(=O)[C@H](Cc2ccccc2)NC(=O)CNC1=O`, the Emax [1] was 121%, the Emax (Mu-type opioid receptor [2]) was 65% and the EC50 (Mu-type opioid receptor [3]) was 2.35 nM. For the same compound, the IC50 [4] was 0.59 nM, the Ki [5] was 576 nM and the EC50 [6] was 0.83 nM. It also gave an IC50 (Mu-type opioid receptor [7]) of 5.3 nM.

`N[C@@H](Cc1ccc(O)cc1)C(=O)N[C@@H]1CCCC[C@H](C(=O)O)NC(=O)[C@H](Cc2ccccc2)NC(=O)CNC1=O` was tested, and the IC50 [4] was 3.4 nM, the Ki [5] was 3960 nM and the IC50 (Mu-type opioid receptor [7]) was 59 nM.

Compound `C=CC[C@@H](NC(=O)[C@H](Cc1ccccc1)NC(=O)CNC(=O)[C@@H](CC=C)NC(=O)[C@@H](N)Cc1ccc(O)cc1)C(=O)O` has an IC50 [4] of 5.7 nM, a Ki [5] of 3870 nM and an IC50 (Mu-type opioid receptor [7]) of 34 nM.

With `N[C@@H](Cc1ccc(O)cc1)C(=O)N[C@@H]1C/C=C/C[C@H](C(=O)O)NC(=O)[C@H](Cc2ccccc2)NC(=O)CNC1=O` the Emax [1] was 128%, the Emax (Mu-type opioid receptor [2]) was 70% and the EC50 (Mu-type opioid receptor [3]) was 2.65 nM. For the same compound, the IC50 [4] was 0.76 nM, the Ki [5] was 74.8 nM and the EC50 [6] was 0.88 nM. It also gave an IC50 (Mu-type opioid receptor [7]) of 5.2 nM.
